ADAM17 inh – inhibits human ADAM17. 0.83% of 370,000 active. recombinant ADAM17, EDANS/DABCYL FRET peptide cleavage. AID 720648. inhibition, % at 6.95 µM;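 active means inhibition above the mean of compounds lying between control limits plus 3 SD, set per campaign, cut at about 8.5% in these data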;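 further: 0% = DMSO-only wells as the low control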
NR2E3 ag-1 – activates human photoreceptor nuclear receptor NR2E3; Q9Y5X4; GST-NR2E3/biotin-RetCOR TR-FRET, 1536-well; inhibition of corepressor binding, % at 4.78 µM; 0.12% of 320,000 active;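 active means percent inhibition above the cutoff of mean plus 3 SD of all tested compounds, set per screening campaign, cut at about 20% in these data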;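 further: 0% = DMSO wells and 100% = biotin wells as full block of FRET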
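System: GST-NR2E3 and biotin-RetCOR proteins; probe or stimulus: 7 nM biotin-RetCOR; doses: compound at 4.8 µM, single dose; schedule: Compound–protein incubation for 5 h at 4 °C; detection: time-resolved FRET; read-out: percent inhibition; controls: biotin wells as high control, 0.6% DMSO wells as low control; format: 1536-well plates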
NR2E3 ag-2 – human photoreceptor-specific nuclear receptor agonism; CHO-S Gal4-NCOR/VP16-NR2E3 two-hybrid, luciferase; inhibition of corepressor binding, % at 3.98 µM; 0.35% of 360,000 active; AID 602229;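 active means inhibition above the mean of all tested compounds plus 3 SD, cut at about 70% in these data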;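 further: 0% = DMSO with NR2E3 transfected cells and 100% = cells lacking NR2E3 construct; higher means lower luciferase signal from less NR2E3 corepressor binding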
ADAM10 inh – ADAM10 inhibition, QFRET primary screen. recombinant ADAM10, EDANS/DABCYL FRET peptide cleavage, 3 h. inhibition, % at 7 µM. 0.62% of 370,000 active. AID 720582;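 active means inhibition above a per-campaign cutoff equal to the mean of compounds falling between control-based bounds plus 3 SD, cut at about 20% in these data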;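 further: 0% = DMSO wells while the 100% control is not disclosed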
proKLK7 act – activates the human kallikrein-7 zymogen; P49862; purified proKLK7, EDANS-DABCYL substrate fluorescence; 100% is mature enzyme control, 0% vehicle; activation, % at 7 µM; 0.9% of 370,000 active;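 active means activation above the mean of all tested compounds plus 3 SD, computed per campaign excluding outliers beyond control limits, cut at about 13% in these data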
Target sequence (P49862 whole entry, looked up): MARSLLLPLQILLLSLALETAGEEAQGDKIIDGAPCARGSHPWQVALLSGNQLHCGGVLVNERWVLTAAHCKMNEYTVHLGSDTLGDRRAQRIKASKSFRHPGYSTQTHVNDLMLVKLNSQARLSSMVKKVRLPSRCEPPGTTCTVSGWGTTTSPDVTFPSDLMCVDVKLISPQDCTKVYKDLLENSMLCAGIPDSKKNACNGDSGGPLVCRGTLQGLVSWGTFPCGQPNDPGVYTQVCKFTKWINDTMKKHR
GASC-1 inh – blocks human GASC-1 demethylase activity; Q9H3R0; GST-JMJD2C(1-420) H3K9me3 demethylation, DELFIA europium; inhibition, % at 2.35 µM; 0.069% of 330,000 active;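 active means more than half of a compound's replicate wells show inhibition beyond 50%, single wells judged on their own value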;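 further: signal counts dimethyl H3K9 product captured on neutravidin plate; 0% = median of DMSO wells and 100% = 0.3 times that DMSO median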
Target sequence (Q9H3R0 1-420 limits assumed): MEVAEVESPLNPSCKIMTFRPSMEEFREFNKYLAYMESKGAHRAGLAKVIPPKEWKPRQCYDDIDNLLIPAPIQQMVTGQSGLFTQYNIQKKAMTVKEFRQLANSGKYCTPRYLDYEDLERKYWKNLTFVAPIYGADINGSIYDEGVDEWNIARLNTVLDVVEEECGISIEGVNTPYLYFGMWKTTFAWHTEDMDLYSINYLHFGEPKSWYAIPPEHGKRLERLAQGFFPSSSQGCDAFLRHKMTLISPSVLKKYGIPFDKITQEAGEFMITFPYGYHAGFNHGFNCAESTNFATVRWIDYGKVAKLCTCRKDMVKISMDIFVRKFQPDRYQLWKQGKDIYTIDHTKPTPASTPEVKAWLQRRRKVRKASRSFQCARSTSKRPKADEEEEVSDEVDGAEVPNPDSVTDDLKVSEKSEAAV
ADAM10 counter – ADAM10 inhibition, counter-screen for ADAM17 exosite hits; shares compounds with ADAM17 inh; recombinant ADAM10, EDANS/DABCYL FRET peptide cleavage, 3 h; inhibition, % at 6.95 µM; 47% of 2,900 active;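 active means mean inhibition over the triplicate runs exceeds the activity threshold set in the earlier primary screen, cut at about 20% in these data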;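 further: 0% = DMSO wells and 100% = marimastat wells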
ADAM17 confirm – human ADAM17 inhibition, confirmation. shares compounds with ADAM17 inh. 65% of 2,900 active. inhibition, % at 6.95 µM. recombinant ADAM17, EDANS/DABCYL QFRET peptide cleavage;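 active means mean inhibition across replicates above the hit cutoff set in the primary screen, cut at about 8.5% in these data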;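 further: 0% = DMSO wells and 100% = marimastat wells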
* hit, by the source's call; . = no result shown. This is a sample that favours compounds with a hit; in the whole collection about 2.5% have one here.

SMILES	ADAM17 inh	NR2E3 ag-1	NR2E3 ag-2	ADAM10 inh	proKLK7 act	GASC-1 inh	ADAM10 counter	ADAM17 confirm
CCc1noc(C)c1C(=O)OC(C)C(=O)Nc1ccc2c(c1)OCO2 (stereo not drawn)	8.8*	2.5	-12.3	-11.5	-0.5	2.6	14.7	12.8*
O=C(CSc1ccc(-c2ccco2)nn1)c1ccc(F)cc1	9.4*	-1.9	-7.1	18.9	0.1	-12.1	6.9	5.9
COc1ccc(S[C@]2(C(=O)N3CCN(c4ncccn4)CC3)CC(=O)N(c3ccc(Cl)cc3)[C@@H]2c2ccc(OC)cc2)cc1	-3.5	.	.	-3.4	0.5	.	.	.
COc1cccc(CC(=O)N(Cc2ccccc2)c2ccccc2C(=O)Nc2cc(OC)ccc2OC)c1	12.3*	.	.	2.9	0.3	.	8.0	13.3*
COc1ccccc1Nc1nc(N)nc(CSC(=S)N2CC(C)CC(C)C2)n1 (stereo not drawn)	12.0*	0.6	2.0	17.5	0.3	-2.4	29.6*	15.8*
COc1ccc(Nc2nc(N)nc(CSC(=S)N3CCCCC3C)n2)cc1 (stereo not drawn)	9.7*	-4.4	-11.9	11.1	0.8	5.3	12.8	10.0*
CC12CCC(C(=O)Nc3ccc(SC(F)F)cc3)(CC1=O)C2(C)C (stereo not drawn)	14.9*	-2.6	-10.9	9.9	-0.7	2.3	-0.2	3.7
CC1(C(=O)NCc2cccc(C(F)(F)F)c2)CCN1Cc1ccc(-c2ccccc2)o1 (stereo not drawn)	12.8*	.	15.6	13.2	-0.3	.	15.5	10.4*
Cc1ccc(C(C(=O)NCc2ccccc2)N(Cc2cccs2)C(=O)c2ccc3c(c2)OCCO3)cc1 (stereo not drawn)	10.2*	2.4	25.8	14.7	0.0	0.9	14.4	10.9*
COc1cccc(-c2nnc(SCC(=O)Nc3ccc(Oc4ccccc4)cc3)n2Cc2ccco2)c1	9.1*	.	.	9.2	0.9	.	26.7*	15.9*
COc1ccc(NC(=O)CC2C(=O)N(C)C(=S)N2Cc2ccncc2)cc1 (stereo not drawn)	9.1*	2.0	-12.2	8.5	-0.2	3.8	1.1	1.9
CC(C)(C)c1ccc(C2(C)NC(=O)N(CC(=O)c3ccc[nH]3)C2=O)cc1 (stereo not drawn)	11.0*	0.8	23.6	14.7	0.5	8.1	3.9	3.4
COc1ccc(NC(=O)C2CC3CCC2C3)c(OC)c1 (stereo not drawn)	-1.6	-2.7	5.7	-2.3	0.1	1.2	.	.
Cn1c(=O)c(C(=O)NNC(=O)c2ccccc2Cl)c(O)c2ccccc21	-9.7	-1.9	-4.6	-6.9	-0.2	-28.6	.	.
COC(=O)[C@]12C[C@H](CC(=O)NCCCCc3ccccc3)C(=O)N(Cc3cccc4ccccc34)C1=C[C@H](C(C)C)O[C@@H]2C1CC1	9.6*	.	.	6.1	-0.6	.	12.3	11.6*
CC(C)N1CCC1(C)C(=O)Nc1ccccc1OC(F)F (stereo not drawn)	9.9*	.	-2.1	8.8	-0.5	.	-6.5	2.8
Cc1cc(C)n(Cc2ccc(C(=O)NCc3ccco3)o2)n1	9.4*	-1.0	-17.7	-0.3	0.3	-6.0	-7.6	-1.6
Cc1ccc(NC(=O)c2cc([N+](=O)[O-])ccc2NCc2cccnc2)cc1	9.2*	0.2	-14.3	11.8	0.3	-0.7	15.4	8.6
C[C@@H]1CN([C@@H](C)CO)C(=O)CCCn2nncc2CO[C@H]1CN(C)C(=O)NC1CCCCC1	3.0	.	3.7	4.0	1.0	.	.	.
CC1CCCN(c2ccc(C(=O)Nc3ccc4c(c3)OCO4)cc2[N+](=O)[O-])C1 (stereo not drawn)	6.2	2.1	-30.3	18.6	0.1	29.7	.	.
CCCCOC(=O)C1=C(C)Nc2nnnn2C1c1ccccc1Cl (stereo not drawn)	9.6*	-0.9	7.4	13.6	0.6	-3.8	15.7	8.4
O=C1CCCCC1C(Nc1ccc(Cl)cc1)c1ccccc1 (stereo not drawn)	10.6*	2.7	-14.5	18.0	-0.2	10.7	13.6	13.2*
COc1ccc2c(c1)CN1C(=O)N(Cc3ccccc3)S(=O)(=O)CC21 (stereo not drawn)	4.2	.	.	-0.8	0.2	.	.	.
O=C(Nc1ccc(N2CCN(C(=O)c3cccs3)CC2)c(Cl)c1)c1ccco1	9.0*	3.4	-9.1	2.6	0.8	-3.3	4.6	8.6
CC(=O)Nc1ccc(S(=O)(=O)NCCC(=O)OCC(=O)NNC(=O)c2ccccc2)cc1	2.7	0.5	-3.0	-17.7	0.2	1.4	.	.
SMILES	ADAM17 inh	NR2E3 ag-1	NR2E3 ag-2	ADAM10 inh	proKLK7 act	GASC-1 inh	ADAM10 counter	ADAM17 confirm
O=C1NC[C@@H](CCCCN2C[C@H](Cc3ccc(O)cc3)N(CCc3ccc(O)cc3)C(=O)C2=O)N(Cc2ccccc2)C1=O	-2.4	.	-19.4	-10.6	0.9	.	.	.
CCn1c(SCC(=O)N2CCCC2)nnc1-c1ccco1	-3.0	-0.5	4.3	-13.2	-0.3	-0.3	.	.
COc1ccc2nc(Nc3ccc4c(c3)OCO4)sc2c1	9.8*	0.4	-120.6	16.6	0.5	-9.4	8.2	6.9
COc1cccc(NC(=O)c2csc3c2CCCC3)c1	13.0*	5.5	-84.1	10.4	-0.7	2.0	10.4	8.5
Cc1ccc(S(=O)(=O)n2c(C)nc3ccccc32)cc1	-0.5	1.0	-24.3	5.2	0.6	6.0	.	.
Cc1cccc(C)c1NC(=O)C1(C)CSCC(=O)N1CCc1ccc(O)cc1 (stereo not drawn)	11.3*	.	.	6.2	0.1	.	-7.3	1.4
Cc1ccc(OCc2nnc(SCC(=O)Nc3cccc4ccccc34)n2Cc2ccco2)cc1	10.0*	.	.	16.8	0.0	.	38.8*	19.3*
CN(Cc1ccco1)S(=O)(=O)c1ccc2c(c1)CCN2C(=O)CC(C)(C)C	2.7	.	.	1.7	0.5	.	.	.
CCOC(=O)N1CCN(C(=O)c2ccc(N(Cc3ccc(C)cc3)S(C)(=O)=O)cc2)CC1	9.0*	-0.6	24.6	7.3	-0.1	18.3	-2.5	0.3
CC1=C(C(=O)OCc2ccccc2)C(/C=C/c2ccccc2)NC(=S)N1 (stereo not drawn)	12.2*	-0.3	-3.2	18.3	-0.5	-17.1	29.6*	14.5*
COC(=O)[C@]12C[C@H](CC(=O)NCC3CCCCC3)C(=O)N(CCc3ccc(OC)c(OC)c3)C1=C[C@H](COCc1ccccc1)O[C@@H]2C	10.6*	.	.	5.9	1.0	.	26.0*	9.1*
